Assay results: ChEMBL document CHEMBL5584277, “Identification of 5-Thiocyanatothiazol-2-amines Disrupting WDR5-MYC Protein-Protein Interactions” (ACS Med Chem Lett, 2024)
Values belong to the compound of their own block, whether it stands above or below them.

How the values were obtained:
WDR5-MYC = WDR5-MYC (Homo sapiens, UniProt P61964); assay: Disruption of WDR5/5-FAM-labelled MYC (261 to 267 residues)(unknown origin) interaction incubated for 120 mins by FP assay; format: protein assay
Summary of the method: (§1)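 FP competition with reporter probe from MYC MbIIIb residues E261–V267 bound to WDR5, compound concentration varied, DMSO as negative control. Ki obtained by fitting FP signal change to a hyperbolic function. Unlabelled MYC peptide run as assay quality control.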

WDR5-MYC (Homo sapiens) [1] = target: T1, WDR5-MYC (Homo sapiens) (UniProt P61964+P01106); assay: Disruption of WDR5/5-FAM-labelled MYC (261 to 267 residues)(unknown origin) interaction at 50 uM incubated for 120 mins by FP assay relative to control; format: protein assay
Summary of the method: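 Single-point FP screen at 50 μM compound, signal read against DMSO control. Inhibition rate given as mean of n = 2.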

NCI-H1299 = assay: Antiproliferative activity against human NCI-H1299 cells incubated for 72 hrs by SRB assay; format: functional, cell-based; settings: NCI-H1299, 72 h
SUD4 = assay: Antiproliferative activity against human SU-DHL-4 cells incubated for 72 hrs by SRB assay; format: functional, cell-based; settings: SU-DHL-4, 72 h
HL-60 = assay: Antiproliferative activity against human HL-60 cells incubated for 72 hrs by SRB assay; format: functional, cell-based; settings: HL-60, 72 h
Ramos = assay: Antiproliferative activity against human Ramos cells incubated for 72 hrs by SRB assay; format: functional, cell-based
Raji = assay: Antiproliferative activity against human Raji cells incubated for 72 hrs by SRB assay; format: functional, cell-based
WDR5-MYC (Homo sapiens) [2] = target: T1, WDR5-MYC (Homo sapiens); assay: Disruption of His-tagged recombinant WDR5 (unknown origin)/HEK293T cell lysate-derived C-MYC (unknown origin) protein-protein interaction assessed as dissociation of protein complex incubated for 120 mins by Co-IP assay
[3] = target: WD repeat-containing protein 5 (Homo sapiens) (UniProt P61964); assay: Binding affinity to WDR5 (unknown origin) assessed as decrease in melting temperature by DSF assay relative to control
Summary of the method: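 DSF with WDR5 protein, with DMSO as the reference group. The inflection-point temperature (Ti) of WDR5 was monitored after compound treatment, and the change is reported as ΔTi relative to DMSO.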

[4] = target: WD repeat-containing protein 5 (Homo sapiens) (UniProt P61964); assay: Binding affinity to WDR5 (unknown origin) assessed as increase in melting temperature by DSF assay relative to control
Summary of the method: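 Differential scanning fluorimetry on WDR5 protein, compounds against DMSO. Inflection-point temperature (Ti) monitored, shift given as ΔTi relative to DMSO group.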

WDR5-MYC (Homo sapiens) [5] = target: T1, WDR5-MYC (Homo sapiens); assay: Disruption of WDR5/5-FAM-labelled MYC (261 to 267 residues)(unknown origin) interaction assessed as fold increase in activity incubated for 0.5 to 6 hrs by FP assay relative to control; format: protein assay; settings: time 0.5-6 hrs
Summary of the method: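 Fluorescence polarization with WDR5 and a reporter peptide probe from MYC MbIIIb residues E261–V267. Compounds and WDR5 were incubated for 30 to 360 min before reading. FP signal was recorded over varying compound concentrations and fitted to a hyperbolic function to give Ki. DMSO served as negative control, and free MYC peptide was the quality control.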

WDR5-MYC (Homo sapiens) [6] = target: T1, WDR5-MYC (Homo sapiens); assay: Disruption of WDR5/5-FAM-labelled MYC (261 to 267 residues)(unknown origin) interaction incubated for 0.5 hrs by FP assay relative to control; format: protein assay
Summary of the method: (§2)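 Time-course FP competition between WDR5 and MYC-derived probe (E261–V267). Compound titrated and read after incubation times from 30 to 360 min. Maximal inhibition (%) and potency taken at each time point from the inhibition curves.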

WDR5-MYC (Homo sapiens) [7] = target: T1, WDR5-MYC (Homo sapiens); assay: Disruption of WDR5/5-FAM-labelled MYC (261 to 267 residues)(unknown origin) interaction by FP assay; format: protein assay; settings: time 0.5-6 hrs; summary of the method: as §1
WDR5-MYC (Homo sapiens) [8] = target: T1, WDR5-MYC (Homo sapiens); assay: Disruption of WDR5/5-FAM-labelled MYC (261 to 267 residues)(unknown origin) interaction incubated for 6 hrs by FP assay relative to control; format: protein assay; summary of the method: as §2

Ki (WDR5-MYC): 4100 nM
SMILES: N#CSc1sc(N)nc1-c1cccc([N+](=O)[O-])c1

inhibition (WDR5-MYC (Homo sapiens) [1]): 0.4%
SMILES: C[S+]([O-])c1sc(N)nc1-c1ccc(Cl)cc1 (stereo unspecified)

Ki (WDR5-MYC): 1500 nM
SMILES: N#CSc1sc(N)nc1-c1ccc(C(F)(F)F)cc1

Ki (WDR5-MYC): 3200 nM
SMILES: N#CSc1sc(N)nc1-c1ccc(F)cc1

Ki (WDR5-MYC): 6100 nM
SMILES: N#CSc1cnc(N)s1

inhibition (WDR5-MYC (Homo sapiens) [1]): 0.9%
SMILES: Nc1nc(-c2ccc(Cl)cc2)cs1

SMILES: CNC(=O)c1ccc(-c2nc(N)sc2SC#N)cc1
IC50 (NCI-H1299): 7400 nM
IC50 (SUD4): 2200 nM
IC50 (HL-60): 5320 nM
IC50 (Ramos): 1510 nM
IC50 (Raji): 1520 nM
Ki (WDR5-MYC): 1000 nM
Activity (WDR5-MYC (Homo sapiens) [2]): Dose-Dependent Effect
ΔTm [3]: -5.8 °C

Ki (WDR5-MYC): 3000 nM
SMILES: N#CSc1sc(N)nc1-c1ccccc1Br

Ki (WDR5-MYC): > 50000 nM
SMILES: N#CSc1sc(NC(=O)c2ccc(Cl)cc2)nc1-c1ccc(Cl)cc1

ΔTm [4]: 1.4 °C
Ki (WDR5-MYC): 16300 nM
SMILES: COc1ccc(Br)cc1S(=O)(=O)Nc1cc(Cl)ccc1O

inhibition (WDR5-MYC (Homo sapiens) [1]): 1.1%
SMILES: N#Cc1sc(N)nc1-c1ccc(Cl)cc1

Ki (WDR5-MYC): 1200 nM
SMILES: CNc1nc(-c2ccc(Cl)cc2)c(SC#N)s1

inhibition (WDR5-MYC (Homo sapiens) [1]): -5%
SMILES: Nc1nc(-c2ccc(Cl)cc2)c(Br)s1

Ki (WDR5-MYC): 54500 nM
SMILES: Cc1ccc(S(=O)(=O)Nc2nc(-c3ccc(Cl)cc3)c(SC#N)s2)cc1

Ki (WDR5-MYC): 1700 nM
SMILES: COC(=O)c1ccc(-c2nc(N)sc2SC#N)cc1

Ki (WDR5-MYC): 2900 nM
SMILES: COc1ccc(-c2nc(N)sc2SC#N)cc1

Ki (WDR5-MYC): 6300 nM
SMILES: CCOc1ccc(-c2nc(N)sc2SC#N)cc1Br

Ki (WDR5-MYC): 1600 nM
SMILES: CC(C)C(=O)Nc1nc(-c2ccc(Cl)cc2)c(SC#N)s1

Ki (WDR5-MYC): 2600 nM
SMILES: N#CSc1sc(N)nc1-c1ccccc1Cl

fold change (FC) (WDR5-MYC (Homo sapiens) [5]): 1.5
Activity (WDR5-MYC (Homo sapiens) [6]): 33.2%
Ki (WDR5-MYC): 1300 nM
ΔTm [3]: -2.7 °C
Activity (WDR5-MYC (Homo sapiens) [7]): Dose-Dependent Effect
Activity (WDR5-MYC (Homo sapiens) [8]): 51.2%
SMILES: N#CSc1sc(N)nc1-c1ccc(Cl)cc1

Ki (WDR5-MYC): 3000 nM
SMILES: Cc1ccc(-c2nc(N)sc2SC#N)cc1

Ki (WDR5-MYC): > 50000 nM
SMILES: N#CSc1sc(Nc2ccccn2)nc1-c1ccc(Cl)cc1

SMILES: N#CSc1sc(N)nc1-c1ccc(O)cc1
IC50 (NCI-H1299): 3700 nM
IC50 (SUD4): 1430 nM
IC50 (HL-60): 3030 nM
IC50 (Ramos): 1060 nM
IC50 (Raji): 710 nM
Ki (WDR5-MYC): 2400 nM
Activity (WDR5-MYC (Homo sapiens) [2]): Dose-Dependent Effect
ΔTm [3]: -2.7 °C

inhibition (WDR5-MYC (Homo sapiens) [1]): -10%
SMILES: CS(=O)(=O)c1sc(N)nc1-c1ccc(Cl)cc1

Ki (WDR5-MYC): 900 nM
SMILES: N#CSc1sc(N)nc1-c1ccc(Br)cc1

Ki (WDR5-MYC): 2600 nM
SMILES: N#CSc1sc(N)nc1-c1cccc(Br)c1
